According to ChEMBL document CHEMBL3785020, “Discovery of novel sesquistilbene indanone analogues as potent anti-inflammatory agents” (Eur J Med Chem, 2016):
In brackets after ≈: the same amount, converted by molar mass. Activity calls are given as the source filed them. The rule behind the calls is not given here.

Experiments:
[1] = system: RAW264.7; test: Antiinflammatory activity against LPS-induced mouse RAW264.7 cells assessed as inhibition of NO production at 50 uM preincubated for 4 hrs followed by LPS stimulation for 24 hrs by Griess reaction; format: functional
Procedure, shortened: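 RAW264.7 cells in DMEM with 5% FBS at 37 °C and 5% CO2 were pretreated at 50 µM for 4 h, then stimulated with or without LPS (1 µg/mL) for 24 h. Nitrite in the supernatant was measured by Griess reagent at 540 nm against a NaNO2 standard curve. At least three independent experiments, each in duplicate; means ± SEM.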

[2] = system: RAW264.7; test: Antiinflammatory activity against LPS-induced mouse RAW264.7 cells assessed as inhibition of NO production at preincubated for 4 hrs followed by LPS stimulation for 24 hrs by Griess reaction; format: functional, cell-based
Procedure, shortened: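 Cells were pretreated for 4 h, then stimulated with LPS (1 µg/mL) for 24 h. Supernatant was mixed with an equal volume of Griess reagent, and nitrite was read at 540 nm against a NaNO2 standard curve. IC50 was obtained by curve fitting.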

[3] = system: Mus musculus; test: Acute toxicity in ip dosed Kunming mouse assessed as mortality after 7 days by Bliss method; format: organism-based; conditions: in vivo, 168 h
[4] = Solubility in water at pH 1.2; format: physicochemical
[5] = Solubility in water at pH 6.8; format: physicochemical
[6] = Solubility in water at pH 7.4; format: physicochemical
[7] = Lipophilicity, logP of the compound; format: physicochemical; conditions: octanol/water
[8] = (§1) Acute toxicity in ip dosed Kunming mouse after 14 days by Bliss method; format: organism-based; conditions: Kunming, in vivo
[9] = system: RAW264.7; test: Cytotoxicity against mouse RAW264.7 cells assessed as cell viability up to 50 uM by MTT assay; format: cell-based
Procedure, shortened: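 MTT assay after 12.5-50 µM treatment with LPS stimulation for 24 h. Medium was replaced, then MTT was added to a final 0.5 mg/mL and incubated 4 h at 37 °C. Formazan was dissolved in DMSO and absorbance read at 570 nm. At least three independent experiments in duplicate.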

[10] = system: Mus musculus; test: Acute toxicity in po dosed Kunming mouse after 14 days by Bliss method; conditions: in vivo, 336 h
[11] = system: RAW264.7; test: Inhibition of JNK phosphorylation in LPS-induced mouse RAW264.7 cells preincubated with the compound followed by LPS-stimulation for 45 mins by Western blot analysis; format: cell-based
[12] = system: RAW264.7; test: Effect of ERK phosphorylation in LPS-induced mouse RAW264.7 cells preincubated with the compound followed by LPS-stimulation for 45 mins by Western blot analysis; format: cell-based
[13] = system: RAW264.7; test: Antiinflammatory activity against LPS-induced mouse RAW264.7 cells assessed as downregulation of iNOS expression preincubated for 4 hrs followed by LPS stimulation for 24 hrs by Western blot analysis; format: functional, cell-based
Procedure, shortened: (§2)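 Cells serum-starved overnight, pretreated at 12.5-50 µM, then stimulated with LPS 1 µg/mL for 24 h. Whole-cell lysates were made in RIPA buffer with protease and phosphatase inhibitors, and 30 µg protein was loaded. Blots used iNOS (1:500) or COX-2 (1:10000) antibodies with HRP secondary and ECL detection. Signals were normalised to β-actin and expressed as fold of control. At least three independent experiments, each in duplicate.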

[14] = biological target: MAP kinase p38 (Mus musculus) (UniProt P47811+O08911+Q9WUI1+Q9Z1B7); test: Effect of p38 phosphorylation in LPS-induced mouse RAW264.7 cells preincubated with the compound followed by LPS-stimulation for 45 mins by Western blot analysis; format: cell-based
[15] = system: RAW264.7; test: Downregulation of TLR4 expression in LPS-induced mouse RAW264.7 cells preincubated with compound followed by LPS-stimulation for 45 mins by Western blot analysis; format: functional, cell-based
[16] = biological target: Transcription factor p65 (Mus musculus) (UniProt Q04207); test: Inhibition of LPS-stimulated NFkappaB p65 nuclear translocation in mouse RAW264.7 cells preincubated with compound followed by LPS-stimulation for 2 hrs by Western blot analysis; format: cell-based
Transcription factor p65 (Mus musculus), sequence (Q04207 whole entry): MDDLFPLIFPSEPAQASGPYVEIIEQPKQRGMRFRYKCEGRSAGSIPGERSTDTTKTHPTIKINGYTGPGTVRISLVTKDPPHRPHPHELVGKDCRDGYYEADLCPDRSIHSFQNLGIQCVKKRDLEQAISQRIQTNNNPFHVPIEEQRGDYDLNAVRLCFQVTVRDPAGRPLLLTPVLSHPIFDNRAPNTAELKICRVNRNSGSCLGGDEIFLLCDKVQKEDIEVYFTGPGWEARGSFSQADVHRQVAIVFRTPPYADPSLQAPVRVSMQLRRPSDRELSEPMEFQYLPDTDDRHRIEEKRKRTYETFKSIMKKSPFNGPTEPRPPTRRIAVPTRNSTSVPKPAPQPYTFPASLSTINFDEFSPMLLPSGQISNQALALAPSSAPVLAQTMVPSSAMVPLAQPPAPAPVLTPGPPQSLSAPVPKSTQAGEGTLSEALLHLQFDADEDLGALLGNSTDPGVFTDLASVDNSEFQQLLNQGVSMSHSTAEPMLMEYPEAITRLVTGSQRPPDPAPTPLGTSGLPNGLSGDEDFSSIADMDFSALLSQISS
Procedure, shortened: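 Cells were pretreated at 12.5-50 µM, then stimulated with LPS (1 µg/mL) for 2 h. Nuclear and cytoplasmic fractions were prepared with an extraction kit and blotted for NF-κB p65 (1:1000). β-actin was the cytoplasmic loading control and lamin the nuclear one. At least three independent experiments in duplicate.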

[17] = system: RAW264.7; test: Antiinflammatory activity against LPS-induced mouse RAW264.7 cells assessed as downregulation of COX2 expression preincubated for 4 hrs followed by LPS stimulation for 24 hrs by Western blot analysis; format: functional, cell-based; procedure, shortened: as §2
[18] = system: Mus musculus; test: as §1; format: organism-based; conditions: in vivo, 336 h

Structure (SMILES) | inhibition at 50 µM [1] [%] | further results
COc1cc(OC)cc(C2C(O)c3cc(OC)cc(OC)c3C2c2ccccc2)c1 (configuration not stated) | 76.3 | –
COc1ccc([C@@H]2C(=O)c3ccc(OC)cc3[C@H]2c2ccc(F)cc2)cc1 | 85.9 | –
COc1cc(OC)cc([C@@H]2C(=O)c3cc(OC)cc(OC)c3[C@H]2c2ccc(C)cc2)c1 | 83.3 | –
COc1ccc(C2C(=O)c3ccc(OC)cc3C2c2ccccc2)cc1 (racemic) [listing 1 of 2 here] | 87.6 | IC50 ([2]; Mus musculus, RAW264.7): 23.2 µM; Activity [3]: Toxic; solubility [4]: 38.3 µg/mL (≈ 111 µM); solubility [5]: 68.7 µg/mL (≈ 199 µM); solubility [6]: 46.5 µg/mL (≈ 135 µM); logP [7]: 1.77; LD50 at 336 h [8]: 275 mg/kg; Activity [9]: Non-toxic; Activity [10]: Dose-dependent effect
COc1ccc(C2C(=O)c3ccc(OC)cc3C2c2ccccc2)cc1 (racemic) [listing 2 of 2 here] | – | inhibition [11]: Dose-dependent effect; inhibition [2]: Dose-dependent effect; Activity [12]: inactive; Activity [13]: Dose-dependent effect; Activity [14]: inactive; Activity [15]: Dose-dependent effect; inhibition [16]: Dose-dependent effect; Activity [17]: Dose-dependent effect
COc1ccc([C@@H]2c3c(OC)cc(OC)cc3C(=O)[C@H]2c2cc(OC)cc(OC)c2)cc1 (relative stereo) | 61 | –
COc1cc(OC)cc([C@@H]2C(=O)c3cc(OC)cc(OC)c3[C@H]2c2ccccc2)c1 (relative stereo) | 69.2 | –
COc1cc(OC)cc([C@@H]2C(=O)c3cc(OC)cc(OC)c3[C@H]2c2ccc(F)cc2)c1 (relative stereo) | 77.3 | –
COc1cc(OC)cc([C@@H]2C(=O)c3cc(OC)cc(OC)c3[C@H]2c2ccc(C(F)(F)F)cc2)c1 (relative stereo) | 71.8 | –
COc1cc(OC)cc([C@@H]2C(=O)c3cc(OC)cc(OC)c3[C@H]2c2cccc(F)c2)c1 (relative stereo) | 65.7 | –
CCOC(=O)[C@@H]1c2c(OC)cc(OC)cc2C(=O)[C@H]1c1cc(OC)cc(OC)c1 (relative stereo) | 64.6 | –
COc1cc(OC)cc([C@@H]2C(=O)c3cc(OC)cc(OC)c3[C@H]2c2ccc(OCc3ccccc3)cc2)c1 (relative stereo) | 65.8 | –
COc1cc(OC)cc([C@@H]2C(=O)c3cc(OC)cc(OC)c3[C@H]2C2CCCCC2)c1 (relative stereo) | 77.3 | –
COc1cc(OC)cc([C@@H]2C(=O)c3cc(OC)cc(OC)c3[C@H]2c2ccc(-c3ccccc3)cc2)c1 (relative stereo) | 73.9 | –
COc1ccc([C@@H]2C(=O)c3ccc(OC)cc3[C@H]2c2ccc(C)cc2)cc1 (relative stereo) | 47.4 | –
COc1ccc([C@@H]2C(=O)c3ccc(OC)cc3[C@H]2c2ccc(C(F)(F)F)cc2)cc1 (relative stereo) | 80 | –
COc1ccc([C@@H]2C(=O)c3ccc(OC)cc3[C@H]2c2cc(OC)cc(OC)c2)cc1 (relative stereo) | 51.6 | –
COc1cc(OC)cc([C@@H]2C(=O)c3cc(OC)cc(OC)c3[C@H]2c2ccc3ccccc3c2)c1 (relative stereo) | 47.4 | –

Structure (SMILES) | inhibition at 50 µM [1] [%] | further results
CCOc1ccc([C@@H]2c3cc(OC)ccc3C(=O)[C@H]2c2ccc(OC)cc2)cc1 (relative stereo) | 84.4 | –
COc1ccc([C@@H]2C(=O)c3ccc(OC)cc3[C@H]2c2cccc(F)c2)cc1 (relative stereo) | 80 | –
COc1ccc([C@@H]2C(=O)c3ccc(OC)cc3[C@H]2C2CCCCC2)cc1 (relative stereo) | 85.7 | –
COc1cc(OC)cc([C@@H]2c3c(OC)cc(OC)cc3C(=O)[C@H]2c2cc(OC)cc(OC)c2)c1 (relative stereo) | 59.4 | –
CCOc1ccc([C@@H]2c3c(OC)cc(OC)cc3C(=O)[C@H]2c2cc(OC)cc(OC)c2)cc1 (relative stereo) | 80.9 | –
COc1ccc([C@@H]2C(=O)c3ccc(OC)cc3[C@H]2c2ccc3ccccc3c2)cc1 (relative stereo) | 58.7 | –
COc1cc(OC)cc([C@@H]2C(=O)c3cc(OC)cc(OC)c3[C@H]2Cc2ccccc2)c1 (relative stereo) | 86.9 | –
COc1ccc([C@@H]2c3cc(OC)ccc3C(=O)[C@H]2c2ccc(OC)cc2)cc1 (relative stereo) | 79.3 | –
COc1ccc([C@@H]2C(=O)c3ccc(OC)cc3[C@H]2c2ccc(OC(F)(F)F)cc2)cc1 (relative stereo) | 76.3 | –
COc1cc(OC)cc([C@@H]2C(=O)c3cc(OC)cc(OC)c3[C@H]2c2ccc(OC(F)(F)F)cc2)c1 (relative stereo) | 65.6 | –
COc1cc(OC)cc([C@@H]2C(=O)c3cc(OC)cc(OC)c3[C@H]2c2ccc(O)cc2)c1 (relative stereo) | 65.6 | –
COc1ccc([C@@H]2C(=O)c3ccc(OC)cc3[C@H]2c2ccc(-c3ccccc3)cc2)cc1 (relative stereo) | 57.5 | –
COc1ccc(C2C(=O)c3ccc(OC)cc3C2c2ccccc2)cc1 (single isomer, unassigned; (+)) [listing 1 of 2 here] | – | IC50 ([2]; raw264.7): 23.5 µM
COc1ccc(C2C(=O)c3ccc(OC)cc3C2c2ccccc2)cc1 (single isomer, unassigned; (+)) [listing 2 of 2 here] | – | inhibition [2]: Dose-dependent effect
COc1ccc(C2C(=O)c3ccc(OC)cc3C2c2ccccc2)cc1 (single isomer, unassigned; (-)) [listing 1 of 2 here] | – | IC50 ([2]; raw264.7): 23.7 µM; LD50 [18]: 275 mg/kg
COc1ccc(C2C(=O)c3ccc(OC)cc3C2c2ccccc2)cc1 (single isomer, unassigned; (-)) [listing 2 of 2 here] | – | inhibition [2]: Dose-dependent effect
Oc1ccc(/C=C/c2cc(O)cc(O)c2)cc1 [RESVERATROL] | 35 | –
